Tested on: Fibroblast
Experiment: Multiplex assay against human fibroblast
Type: toxicity, cell-based
Procedure, shortened: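 With compound added, live cells were imaged on a CQ1 microscope at 37°C and 5% CO2; staining with Hoechst33342, BioTracker Green Microtubule Cytoskeleton Dye, MitoTracker Red and Annexin V Alexa Fluor 680 had been done at seeding. The CellPathfinder machine-learning gating scheme split cells into Hoechst high-intensity objects or normal cells, normal cells into healthy, pyknosed or fragmented nuclei, and pyknosed cells into mitotic or apoptotic. The tubulin, mitochondrial-mass and membrane-permeability phenotypes are per cents of healthy-nucleus cells.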

[1] = 12 h, 1 µM, compound concentration 1 uM, replicate 1
[2] = 12 h, 1 µM, compound concentration 1 uM, replicate 2
[3] = 12 h, 10 µM, compound concentration 10 uM, replicate 1
[4] = 12 h, 10 µM, compound concentration 10 uM, replicate 2
[5] = 24 h, 1 µM, compound concentration 1 uM, replicate 1
[6] = 24 h, 1 µM, compound concentration 1 uM, replicate 2
[7] = 24 h, 10 µM, compound concentration 10 uM, replicate 1
[8] = 24 h, 10 µM, compound concentration 10 uM, replicate 2
[9] = 48 h, 1 µM, compound concentration 1 uM, replicate 1
[10] = 48 h, 1 µM, compound concentration 1 uM, replicate 2
[11] = 48 h, 10 µM, compound concentration 10 uM, replicate 1
[12] = 48 h, 10 µM, compound concentration 10 uM, replicate 2

C=CCN1C[C@H](C(=O)N(CCCN(C)C)C(=O)NCC)C[C@@H]2c3cccc4[nH]cc(c34)C[C@H]21 [CABERGOLINE]
Population Apoptotic (%) [1]: 69% | Population Fragmented Nuclei (%) [1]: 13% | Population Healthy Nuclei (%) [1]: 78% | Population Hoechst High Intensity Objects (%) [1]: 6% | Population Membrane Permeable-Phenotype (%) [1]: 0% | Population Mitochondria Different-Phenotype (%) [1]: 2% | Population Mitotic Cells (%) [1]: 30% | Population Normal (%) [1]: 93% | Population Pyknosed Nuclei (%) [1]: 7% | Population Tubulin-Different-Phenotype (%) [1]: 26% | Total Cell Count [1]: 186 | Population Apoptotic (%) [2]: 35% | Population Fragmented Nuclei (%) [2]: 20% | Population Healthy Nuclei (%) [2]: 46% | Population Membrane Permeable-Phenotype (%) [2]: 4% | Population Mitochondria Different-Phenotype (%) [2]: 1% | Population Mitotic Cells (%) [2]: 64% | Population Pyknosed Nuclei (%) [2]: 33% | Population Tubulin-Different-Phenotype (%) [2]: 25% | Total Cell Count [2]: 144 | Population Apoptotic (%) [3]: 50% | Population Fragmented Nuclei (%) [3]: 25% | Population Healthy Nuclei (%) [3]: 64% | Population Hoechst High Intensity Objects (%) [3]: 3% | Population Membrane Permeable-Phenotype (%) [3]: 0% | Population Mitochondria Different-Phenotype (%) [3]: 11% | Population Mitotic Cells (%) [3]: 50% | Population Normal (%) [3]: 96% | Population Pyknosed Nuclei (%) [3]: 10% | Population Tubulin-Different-Phenotype (%) [3]: 46% | Total Cell Count [3]: 248 | Population Apoptotic (%) [4]: 35% | Population Fragmented Nuclei (%) [4]: 44% | Population Healthy Nuclei (%) [4]: 39% | Population Hoechst High Intensity Objects (%) [4]: 5% | Population Membrane Permeable-Phenotype (%) [4]: 6% | Population Mitochondria Different-Phenotype (%) [4]: 10% | Population Mitotic Cells (%) [4]: 64% | Population Normal (%) [4]: 94% | Population Pyknosed Nuclei (%) [4]: 16% | Population Tubulin-Different-Phenotype (%) [4]: 53% | Total Cell Count [4]: 178 | Population Apoptotic (%) [5]: 68% | Population Fragmented Nuclei (%) [5]: 15% | Population Healthy Nuclei (%) [5]: 74% | Population Hoechst High Intensity Objects (%) [5]: 4% | Population Membrane Permeable-Phenotype (%) [5]: 1% | Population Mitochondria Different-Phenotype (%) [5]: 3% | Population Mitotic Cells (%) [5]: 31% | Population Normal (%) [5]: 95% | Population Pyknosed Nuclei (%) [5]: 10% | Population Tubulin-Different-Phenotype (%) [5]: 33% | Total Cell Count [5]: 198 | Population Apoptotic (%) [6]: 44% | Population Fragmented Nuclei (%) [6]: 24% | Population Healthy Nuclei (%) [6]: 46% | Population Hoechst High Intensity Objects (%) [6]: 6% | Population Membrane Permeable-Phenotype (%) [6]: 3% | Population Mitotic Cells (%) [6]: 55% | Population Normal (%) [6]: 93% | Population Pyknosed Nuclei (%) [6]: 29% | Population Tubulin-Different-Phenotype (%) [6]: 39% | Total Cell Count [6]: 132 | Population Apoptotic (%) [7]: 73% | Population Fragmented Nuclei (%) [7]: 28% | Population Healthy Nuclei (%) [7]: 65% | Population Hoechst High Intensity Objects (%) [7]: 1% | Population Membrane Permeable-Phenotype (%) [7]: 0% | Population Mitochondria Different-Phenotype (%) [7]: 7% | Population Mitotic Cells (%) [7]: 26% | Population Normal (%) [7]: 98% | Population Pyknosed Nuclei (%) [7]: 5% | Population Tubulin-Different-Phenotype (%) [7]: 44% | Total Cell Count [7]: 274 | Population Apoptotic (%) [8]: 43% | Population Fragmented Nuclei (%) [8]: 43% | Population Healthy Nuclei (%) [8]: 46% | Population Hoechst High Intensity Objects (%) [8]: 10% | Population Membrane Permeable-Phenotype (%) [8]: 2% | Population Mitochondria Different-Phenotype (%) [8]: 5% | Population Mitotic Cells (%) [8]: 56% | Population Normal (%) [8]: 89% | Population Pyknosed Nuclei (%) [8]: 9% | Population Tubulin-Different-Phenotype (%) [8]: 53% | Total Cell Count [8]: 181 | Population Apoptotic (%) [9]: 56% | Population Fragmented Nuclei (%) [9]: 15% | Population Healthy Nuclei (%) [9]: 75% | Population Hoechst High Intensity Objects (%) [9]: 5% | Population Membrane Permeable-Phenotype (%) [9]: 0% | Population Mitochondria Different-Phenotype (%) [9]: 6% | Population Mitotic Cells (%) [9]: 43% | Population Normal (%) [9]: 94% | Population Pyknosed Nuclei (%) [9]: 8% | Population Tubulin-Different-Phenotype (%) [9]: 34% | Total Cell Count [9]: 189 | Population Apoptotic (%) [10]: 58% | Population Fragmented Nuclei (%) [10]: 24% | Population Healthy Nuclei (%) [10]: 54% | Population Hoechst High Intensity Objects (%) [10]: 7% | Population Membrane Permeable-Phenotype (%) [10]: 6% | Population Mitochondria Different-Phenotype (%) [10]: 1% | Population Mitotic Cells (%) [10]: 41% | Population Normal (%) [10]: 92% | Population Pyknosed Nuclei (%) [10]: 21% | Population Tubulin-Different-Phenotype (%) [10]: 33% | Total Cell Count [10]: 156 | Population Apoptotic (%) [11]: 72% | Population Fragmented Nuclei (%) [11]: 24% | Population Healthy Nuclei (%) [11]: 68% | Population Hoechst High Intensity Objects (%) [11]: 4% | Population Membrane Permeable-Phenotype (%) [11]: 1% | Population Mitochondria Different-Phenotype (%) [11]: 4% | Population Mitotic Cells (%) [11]: 27% | Population Normal (%) [11]: 95% | Population Pyknosed Nuclei (%) [11]: 6% | Population Tubulin-Different-Phenotype (%) [11]: 46% | Total Cell Count [11]: 282 | Population Apoptotic (%) [12]: 46% | Population Fragmented Nuclei (%) [12]: 52% | Population Healthy Nuclei (%) [12]: 37% | Population Hoechst High Intensity Objects (%) [12]: 5% | Population Membrane Permeable-Phenotype (%) [12]: 6% | Population Mitochondria Different-Phenotype (%) [12]: 11% | Population Mitotic Cells (%) [12]: 53% | Population Normal (%) [12]: 94% | Population Pyknosed Nuclei (%) [12]: 9% | Population Tubulin-Different-Phenotype (%) [12]: 44% | Total Cell Count [12]: 170
